The source of these data is the RNAGym collection of RNA variant scans (doi:10.1038/nmeth.2970).

B1: NELF-E aptamer (parent)
chain: CCCAACGACUGCCGAGCGAGAUUACGCUUGAGCGCCCCACUGAGGAUGCCCACGGGCGAUUGGGGCACGG

Variants of B1 are the subject of this data set. The data set can be described thus: HiTS-RAP. The conditions noted are these: with NELF-E (Drosophila). An outline of the steps:
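Aptamer DNA templates carrying a T7 promoter and ter site were sequenced on an Illumina GAIIx flowcell, then transcribed in situ by T7 RNA polymerase and halted by GST-Tus (30 minutes, 37°C). Clusters were imaged after 30-minute room-temperature equilibration with NELF-E-mOrange at 0.064 to 1000 nM in HEPES binding buffer, and only the first binding curve was used. Intensities were normalised to sequencing intensity and averaged per sequence. Kd came from weighted Hill fits, keeping fits with variance below 1,000,000.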
With A24G A31U, the Kd stood at 6.88 nM.
For the variant A24G A31G, the dissociation constant Kd was 6.54 nM.
In the case of U23G C36A it was 8.43 nM; in that of U23G C36G, 5.58 nM.
In the case of U23G C36U, the Kd worked out at 8.06 nM.
As for U23G G62A, the figure is 15.5 nM; as for U23G G62U, 9.09 nM; as for C25U U41G, 6.6 nM.
Turning to U23G G42U, the Kd came out at 13.1 nM.
Consider U23G G42A, for which the dissociation constant Kd worked out at 60.7 nM.
As for A24G C35U, the figure is 9.45 nM; as for A24G U47A, 13 nM.
With A24G U47G, the Kd came out at 7.22 nM.
In the case of U23G G55U it was 8.32 nM; in that of U23G G55C, 6.97 nM.
In the case of U23G G55A it was 7.34 nM; in that of A24G A39G, 10.2 nM; in that of A24G A39U, 29.5 nM.
For the variant C25G G26C, the Kd is 6 nM.
For the variant C25G G26U, the equilibrium dissociation constant (Kd) worked out at 5.3 nM.
Turning to A24G C33G, the Kd was 8.38 nM.
As for A24G C33U, the figure is 5.71 nM; as for A24G A52U, 14.2 nM.
In the case of A24G A52G it was 5.14 nM.
For the variant U23G C66U, the Kd came out at 6 nM.
On to U23G G32U, for which the Kd turned out to be 6.92 nM.
For U23G G32A, the dissociation constant Kd came out at 5.52 nM.
For the variant A24G C53G, the Kd was 7.46 nM.
In the case of A24G C53U it was 4.2 nM; in that of U23G G64U, 6.13 nM.
Regarding U23G G64A, the dissociation constant Kd was 6.56 nM.
In the case of U23G G64C it was 6.24 nM; in that of A24G U29G, 5.84 nM; in that of A24G U29C, 4.85 nM.
Turning to A24G U29A, the dissociation constant (Kd) worked out at 4.42 nM.
In the case of A24G C36U it was 6.95 nM; in that of A24G C36G, 8.51 nM; in that of A24G G42A, 56 nM.
On to U23G U41G, for which the equilibrium dissociation constant (Kd) was determined as 5.48 nM.
As for U23G U41A, the figure is 66.7 nM; as for U23G U41C, 93.8 nM; as for U23G G34U, 5.63 nM.
As to U23G G34A, the equilibrium dissociation constant (Kd) turned out to be 7.56 nM.
In the case of A24G G26A it was 5.08 nM; in that of A24G G26U, 6.2 nM.
With G26U U41G, the Kd was 6.71 nM.
In the case of A24G G48A it was 14.2 nM; in that of U23G G65A, 4.87 nM; in that of U23G G65U, 6.65 nM.
As for A24G C37A, the figure is 10.1 nM; as for A24G C37U, 15.3 nM; as for A24G C37G, 7.93 nM.
On to A24G G56U, for which the Kd was 8.45 nM.
As for A24G G56A, the figure is 11.9 nM.
As to A24G G63U, the Kd was 11 nM.
In the case of A24G G63A it was 14.3 nM.
A24G U60C: the Kd stood at 12.8 nM.
Regarding A24G G45U, the equilibrium dissociation constant (Kd) came out at 6.64 nM.
In the case of A24G G32A it was 5.64 nM; in that of A24G G32U, 6.57 nM.
In the case of A24G C27U it was 6.16 nM.
As for U23G C40U, the figure is 135 nM; as for U23G C40G, 5.5 nM.
Take U23G C50U: the dissociation constant Kd worked out at 12.6 nM.
As for U23G C50A, the figure is 16.7 nM; as for U23G C50G, 5.73 nM.
In the case of G26U U29G it was 7.41 nM.
As for A24G A59G, the figure is 36.5 nM.
U23G C57U: the dissociation constant (Kd) was found to be 5.72 nM.
As for U23G G63A, the Kd worked out at 20.3 nM.
As for U23G G63U, the figure is 12.9 nM.
As for A24G C49U, the Kd worked out at 13.4 nM.
In the case of A24G C38U it was 8.33 nM; in that of U23G G44A, 68.6 nM; in that of U23G G44U, 6.93 nM.
As for U23G G56U, the figure is 5.61 nM; as for U23G G56A, 8.2 nM.
As for A24G C57U, the figure is 6.3 nM; as for A24G G55A, 11.1 nM.
Turning to C25G U41G, the Kd came to 6.42 nM.
For A24G C66U, the Kd was 5.38 nM.
G26U C27G: the equilibrium dissociation constant (Kd) came out at 4.95 nM.
As for U23G G58U, the figure is 15.1 nM; as for G26A A67G, 4.9 nM; as for U23G U60C, 11.9 nM.
For the variant U23G U60A, the equilibrium dissociation constant (Kd) is 12.9 nM.
In the case of U23G U60G it was 4.68 nM.
As for U23G G45U, the figure is 6.11 nM.
U23G G45A: the equilibrium dissociation constant (Kd) is 19.3 nM.
In the case of A24G G65A it was 5.2 nM; in that of A24G G65U, 6 nM.
As for G26A U29G, the figure is 5.28 nM; as for U23G C53U, 4.17 nM; as for U23G C53A, 6.72 nM.
As for U23G C53G, the figure is 7.15 nM.
As for A24G C51U, the Kd stood at 8.86 nM.
As for A24G G54A, the figure is 11.9 nM; as for A24G G54U, 7.49 nM.
As for G26A U41G, the figure is 4.19 nM; as for U23G C49G, 7.29 nM.
Consider U23G C49U, for which the Kd turned out to be 15.6 nM.
As to U23G C51U, the Kd was 7.2 nM.
For the variant U23G C51G, the Kd stood at 5.33 nM.
As for G26C C27G, the figure is 3.95 nM; as for U23G G26U, 6.03 nM; as for U23G G26A, 6.05 nM.
U23G C37G: the Kd came to 7.9 nM.
As for U23G C37U, the figure is 13.8 nM; as for U23G C37A, 13.4 nM; as for U23G G30A, 4.6 nM.
Regarding U23G G30U, the Kd came out at 7.41 nM.
Consider A24G U28C, for which the Kd came to 12.3 nM.
Regarding A24G U28G, the Kd stood at 8.97 nM.
Regarding A24G U28A, the Kd stood at 3.42 nM.
A24G C40G: the dissociation constant (Kd) was 6.34 nM.
A24G G44A: the dissociation constant (Kd) was determined as 18.5 nM.
As for C25G U29G, the Kd is 6.18 nM.
As for C25A, the figure is 4.89 nM; as for C25G, 5.2 nM.
In the case of C25U it was 5.19 nM; in that of A24G G62A, 26.1 nM; in that of A24G A67U, 7.95 nM.
In the case of A24G A67G it was 6.13 nM; in that of U23G C38A, 35.2 nM; in that of U23G C38U, 9.73 nM.
Take U23G U47A: the Kd worked out at 13.5 nM.
For U23G U47G, the Kd was 6.6 nM.
Turning to A24G G30A, the Kd amounted to 5.17 nM.
On to A24G G30U, for which the dissociation constant Kd stood at 7.16 nM.
As for A24G G64U, the figure is 6.61 nM; as for A24G G64A, 7.13 nM.
As for A24G G64C, the figure is 5.75 nM; as for A24G A46G, 11.5 nM; as for A24G A46U, 58.5 nM.
For U23G U28A, the dissociation constant (Kd) was determined as 5.01 nM.
As for U23G U28C, the figure is 9 nM; as for U23G U28G, 7.22 nM.
In the case of A24G A43U, the equilibrium dissociation constant (Kd) was determined as 55.4 nM.
For the variant A24G A43G, the Kd was found to be 27.9 nM.
In the case of U23G U29G it was 5.13 nM; in that of U23G U29A, 5.6 nM; in that of U23G U29C, 5.67 nM.
For the variant A24G U41G, the equilibrium dissociation constant (Kd) came to 5.63 nM.
In the case of A24G U41A it was 92.9 nM; in that of C25U U29G, 6.54 nM; in that of G26C, 13.8 nM.
As for G26U, the figure is 5.53 nM.
G26A: the dissociation constant Kd turned out to be 4.05 nM.
As for A24G U61G, the figure is 9.98 nM.
As for A24G U61C, the figure is 76.4 nM; as for A24G U61A, 34.7 nM.
Consider G26A C57U, for which the dissociation constant Kd amounted to 6.13 nM.
In the case of U23G U61G it was 6.91 nM.
Regarding U23G U61A, the Kd turned out to be 31 nM.
As for U23G U61C, the figure is 67.8 nM; as for A24U U29G, 6.22 nM; as for U23G G48U, 7.64 nM.
As for U23G G48A, the figure is 11 nM.
As for A24U, the figure is 5.93 nM.
On to A24C, for which the Kd came to 5.86 nM.
In the case of A24G it was 5.47 nM; in that of A24G G34A, 8.56 nM; in that of U23G G54A, 14.4 nM.
In the case of U23G G54U it was 11.1 nM; in that of A24G C50U, 9.69 nM.
Consider A24G C25U, for which the Kd is 6.02 nM.
In the case of A24U U41G it was 6.61 nM.
